Experiments:
Assay type in all cases: binding
p65_45/14-3-3γ [1] = target: T1, p65_45/14-3-3γ (Homo sapiens, UniProt P61981+Q04206); assay: Fluorescence anisotropy; conditions: 50 μM 14-3-3γ, 100 nM p65_45
p65_45/14-3-3σΔC complex = p65_45/14-3-3σΔC complex (Homo sapiens, UniProt P31947+Q04206, E49R); assay: X-ray crystal soaking of fragments into p65_45/14-3-3σΔC crystals; conditions: soak 10 mM compound, 7 days; imine bond to Lys122 of 14-3-3
Outline: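 His-tag-free 14-3-3σΔC (12 mg/mL) was complexed overnight 1:2 with N-acetyl, C-amide p65 pSer45 peptide in 20 mM HEPES pH 7.5, 2 mM MgCl2, 2 mM β-mercaptoethanol. Crystals grew in hanging drops (95 mM HEPES pH 7.5, 27–28% PEG400, 190 mM CaCl2, 5% glycerol). Test compound from DMSO stock was added to final 10 mM (≤1% DMSO) for 7 days. Crystals were flash-frozen; binding was judged from 2Fo-Fc density.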

ERα-peptide/14-3-3γ = target: T2, ERα-peptide/14-3-3γ (Homo sapiens, UniProt P61981); assay: FA compound titration, selectivity: ERα-peptide and 14-3-3γ; conditions: 0.1 μM 14-3-3γ, 10 nM peptide
T2 sequence (P61981 1-247): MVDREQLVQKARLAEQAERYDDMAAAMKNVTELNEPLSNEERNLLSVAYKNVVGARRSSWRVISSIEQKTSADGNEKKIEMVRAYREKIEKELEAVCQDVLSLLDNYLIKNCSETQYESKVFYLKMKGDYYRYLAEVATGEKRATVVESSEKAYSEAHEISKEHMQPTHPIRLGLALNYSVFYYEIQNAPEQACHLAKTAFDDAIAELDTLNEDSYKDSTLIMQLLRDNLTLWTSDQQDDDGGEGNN

TAZ-peptide/14-3-3γ = target: T3, TAZ-peptide/14-3-3γ (Homo sapiens, UniProt P61981); assay: FA compound titration, selectivity: TAZ-peptide and 14-3-3γ; conditions: 0.1 μM 14-3-3γ, 10 nM peptide
T3 sequence (P61981 1-247): T2 sequence (P61981 1-247)

p53-peptide/14-3-3γ = target: T4, p53-peptide/14-3-3γ (Homo sapiens, UniProt P61981); assay: FA compound titration, selectivity: p53-peptide and 14-3-3γ; conditions: 0.3 μM 14-3-3γ, 10 nM peptide
T4 sequence (P61981 1-247): T2 sequence (P61981 1-247)

p65_45/14-3-3γ [2] = target: T1, p65_45/14-3-3γ; assay: Fluorescence anisotropy; conditions: fold-change of apparent KD in comparison to a DMSO control, 1 mM fragment

Chain of p65_45/14-3-3σΔC complex (P31947 1-231, other chains not shown): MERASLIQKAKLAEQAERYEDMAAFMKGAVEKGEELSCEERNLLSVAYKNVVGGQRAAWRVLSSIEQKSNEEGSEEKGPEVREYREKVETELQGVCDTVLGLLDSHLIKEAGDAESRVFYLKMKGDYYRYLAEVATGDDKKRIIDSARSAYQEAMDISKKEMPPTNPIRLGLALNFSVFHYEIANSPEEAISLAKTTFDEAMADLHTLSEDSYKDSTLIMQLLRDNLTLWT

SMILES	ternary complex formation in FA compound titration (in words) (p65_45/14-3-3γ [1])	binding of the fragment in X-ray crystal soaking experiments (p65_45/14-3-3σΔC complex)	further results
COC1CCCN(c2cc(C=O)ccc2[N+](=O)[O-])C1 (stereo not shown) [13e]	did not elicit significant ternary complex formation	significant electron density coverage	
O=Cc1ccc([N+](=O)[O-])c(N2CCCC(O)C2)c1 (stereo not shown) [13l]	did not elicit significant ternary complex formation	significant electron density coverage	
O=Cc1ccc(S(=O)(=O)N2CCNc3ccccc32)cc1 [24j]			ternary complex formation with ERα (ERα-peptide/14-3-3γ): no ternary complex formation was detected; ternary complex formation with TAZ (TAZ-peptide/14-3-3γ): no ternary complex formation was detected; ternary complex formation with p53 (p53-peptide/14-3-3γ): no ternary complex formation was detected
O=Cc1ccc([N+](=O)[O-])c(N2CCC(O)CC2)c1 [13f]	did not elicit significant ternary complex formation	significant electron density coverage	
O=Cc1ccc(-n2ccnc2Br)nc1 [16d]	induced an increase in anisotropy	detected in the electron density map	
O=Cc1ccc(S(=O)(=O)N2CCC(N3CCCC3)CC2)cc1 [23m]			SF (stabilization factor) (p65_45/14-3-3γ [2]): 4.5 fold
O=Cc1ccc([N+](=O)[O-])c(OC(=O)C2CCC2)c1 [10a]		bound to Lys122	
